Experimental data from ChEMBL document CHEMBL4033681, “Lipase-catalyzed kinetic resolution as key step in the synthesis of enantiomerically pure σ ligands with 2-benzopyran structure” (Bioorg Med Chem, 2017).
Calls of active or inactive are those of the source. The rule behind the calls is not given here.

How the values were obtained:
[1] = biological target: T1, Sigma intracellular receptor 2 (Rattus norvegicus, UniProt Q5U3Y7); test: Displacement of [3H]DTG from sigma-2 receptor in rat liver membranes after 120 mins by microbeta scintillation counting method; format: cell membranes, Membrane
T1 sequence (Q5U3Y7 whole entry): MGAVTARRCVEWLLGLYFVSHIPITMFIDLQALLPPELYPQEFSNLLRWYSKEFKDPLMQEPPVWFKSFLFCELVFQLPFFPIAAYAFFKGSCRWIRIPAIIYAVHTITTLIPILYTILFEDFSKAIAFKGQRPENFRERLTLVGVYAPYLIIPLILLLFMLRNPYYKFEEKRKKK

[2] = Displacement of [3H]-(+)-MK-801 from NMDA receptor PCP binding site in pig brain cortex membranes after 120 mins by microbeta scintillation counting method; format: cell membranes, Sus scrofa
[3] = biological target: Sigma non-opioid intracellular receptor 1 (Cavia porcellus, UniProt Q60492); test: Displacement of [3H]-(+)-pentazocine from sigma-1 receptor in guinea pig brain membranes after 120 mins by microbeta scintillation counting method; format: cell membranes, Membrane
Yarrowia lipolytica [4] = test: Inhibition of Yarrowia lipolytica DSM 1345 sterol-delta8/delta7-isomerase assessed as change in sterol pattern at 4 ug/ml after 48 hrs by GC-MS analysis
In short: (§1)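 Cellular assay in the model yeast Yarrowia lipolytica, with compounds at 4 µg/mL. Both growth and the sterol pattern were monitored as read-outs of fungal sterol-Δ8/Δ7-isomerase inhibition.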

[5] = biological target: 3-beta-hydroxysteroid-Delta(8),Delta(7)-isomerase (Homo sapiens) (UniProt Q15125); test: Inhibition of sterol-delta8/delta7-isomerase in human HL60 cells assessed as accumulation of cholesta-8,14-dienol at 50 uM after 24 hrs; format: cell-based
In short: (§2)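 HL-60 cells were screened for inhibition of post-squalene cholesterol-biosynthesis enzymes. Sterol pattern was checked at 1 µM test concentration, and cholesta-8,14-dienol accumulation was examined at 50 µM.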

[6] = biological target: 3-beta-hydroxysteroid-Delta(8),Delta(7)-isomerase (Homo sapiens) (UniProt Q15125); test: Inhibition of sterol-delta8/delta7-isomerase in human HL60 cells assessed as change in sterol pattern at 1 uM after 24 hrs; format: cell-based; in short: as §2
Yarrowia lipolytica [7] = test: Growth inhibition of Yarrowia lipolytica DSM 1345 at 4 ug/ml; format: functional; in short: as §1
[8] = biological target: T2, Sigma intracellular receptor 2 (Rattus norvegicus) (UniProt Q5U3Y7); test: Displacement of [3H]DTG from sigma-2 receptor in rat liver membranes at 1 uM after 120 mins by microbeta scintillation counting method relative to control; format: cell membranes; conditions: Membrane
T2 sequence (whole entry): T1 sequence (Q5U3Y7 whole entry)
In short: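 Rat liver homogenate was the receptor source, labelled with [³H]-di-o-tolylguanidine. Excess (+)-pentazocine was added to mask σ1 sites.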

Chain of Sigma non-opioid intracellular receptor 1 (Q60492 whole entry): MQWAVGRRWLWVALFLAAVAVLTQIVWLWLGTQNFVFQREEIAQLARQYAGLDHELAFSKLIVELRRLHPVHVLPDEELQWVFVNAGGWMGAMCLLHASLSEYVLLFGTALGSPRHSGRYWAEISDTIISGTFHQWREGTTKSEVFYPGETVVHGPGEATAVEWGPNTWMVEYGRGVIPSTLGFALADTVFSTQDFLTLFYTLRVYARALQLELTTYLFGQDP
Chain of 3-beta-hydroxysteroid-Delta(8),Delta(7)-isomerase (Homo sapiens) (Q15125 whole entry): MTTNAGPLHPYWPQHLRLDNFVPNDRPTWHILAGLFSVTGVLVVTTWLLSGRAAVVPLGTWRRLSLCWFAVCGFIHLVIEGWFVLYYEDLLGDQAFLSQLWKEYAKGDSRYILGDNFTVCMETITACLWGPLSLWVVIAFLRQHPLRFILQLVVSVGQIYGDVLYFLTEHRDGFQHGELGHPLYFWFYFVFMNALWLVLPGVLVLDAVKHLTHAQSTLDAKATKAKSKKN

Row | Ki [1] | IC50 [2] | Ki [3] | SMILES | also measured
1 | 68 nM | > 10000 nM | 24 nM | CCCCCCCCN1CCC2(CC1)O[C@@H](CCO)Cc1ccccc12 | 
2 |  |  |  | CCCCCCCCN1CCC2(CC1)OC(CCO)Cc1ccccc12 (racemic) | inhibition (Yarrowia lipolytica [4]): inactive; inhibition [5]: Active; inhibition [6]: inactive; growth inhibition (GI) (Yarrowia lipolytica [7]): inactive
3 | 1220 nM | > 10000 nM |  | OCC[C@H]1Cc2ccccc2C2(CCN(CCCc3ccccc3)CC2)O1 | 
4 | 614 nM | > 10000 nM |  | OCC[C@@H]1Cc2ccccc2C2(CCN(CC3CCCCC3)CC2)O1 | 
5 | 510 nM | > 10000 nM |  | OCC[C@H]1Cc2ccccc2C2(CCN(CC3CCCCC3)CC2)O1 | 
6 | 519 nM | > 10000 nM |  | OCC[C@@H]1Cc2ccccc2C2(CCN(CCCc3ccccc3)CC2)O1 | 
7 |  | > 10000 nM | 860 nM | COC(=O)C[C@@H]1Cc2ccccc2[C@H](CCN2CCCCC2)O1 | inhibition [8]: 39%
8 |  |  |  | COC(=O)CC1Cc2ccccc2C(CCN2CCC(c3ccccc3)CC2)O1 (racemic) | inhibition (Yarrowia lipolytica [4]): inactive; inhibition [5]: Active; inhibition [6]: inactive; growth inhibition (GI) (Yarrowia lipolytica [7]): inactive
9 |  | > 10000 nM |  | OCC[C@@H]1Cc2ccccc2C2(CCN(Cc3ccccc3)CC2)O1 | inhibition [8]: 9%
10 |  | > 10000 nM | 556 nM | COC(=O)C[C@H]1Cc2ccccc2[C@@H](CCN2CCCCC2)O1 | inhibition [8]: 13%
11 | 32 nM | > 10000 nM | 43 nM | COC(=O)C[C@@H]1Cc2ccccc2[C@H](CCN2CCC(c3ccccc3)CC2)O1 | 
12 | 525 nM | > 10000 nM | 33 nM | COC(=O)C[C@H]1Cc2ccccc2[C@@H](CCN2CCC(c3ccccc3)CC2)O1 | 
13 | 260 nM | > 10000 nM | 56 nM | CCCCCCCCN1CCC2(CC1)O[C@H](CCO)Cc1ccccc12 | 
14 |  |  |  | OCCC1Cc2ccccc2C2(CCN(CCCc3ccccc3)CC2)O1 (racemic) | inhibition (Yarrowia lipolytica [4]): inactive; inhibition [5]: Active; inhibition [6]: inactive; growth inhibition (GI) (Yarrowia lipolytica [7]): inactive
15 |  | > 10000 nM |  | OCC[C@H]1Cc2ccccc2C2(CCN(Cc3ccccc3)CC2)O1 | inhibition [8]: 21%

Row | SMILES | Ki [1] | IC50 [2] | Ki [3] | also measured
16 | FCC[C@H]1OC2(CCN(Cc3ccccc3)CC2)c2ccccc21 |  |  | 0.57 nM | 
17 | FCC[C@@H]1OC2(CCN(Cc3ccccc3)CC2)c2ccccc21 |  |  | 2.3 nM | 
